This is an account of results in ChEMBL document CHEMBL5104212, “Green synthesis of 3-methyl-4-(hetero)aryl methylene isoxazole-5(4H)-ones using WEOFPA/glycerol: evaluation of anticancer and electrochemical behaviour properties” (RSC Med Chem, 2022).

Data set [1] has as its system A549. In words: Anticancer activity against human A549 cells assessed as inhibition of cell growth incubated for 48 hrs by MTT assay. Type of data set: functional, cell-based. As to conditions: A549, 48 h; call rule not given here. The gist of the method:
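A549 cells were seeded in 96-well plates and held overnight at 37°C, 95% humidity, 5% CO₂. Compounds came from DMSO stock dilution series and were added at 100, 50, 25, 12.5, 6.25 and 3.125 μg/mL for 48 hrs. Wells were PBS-washed, given MTT for 4h at 37°C, and formazan was dissolved in DMSO. A570 was read, and survival was taken as mean test OD over mean negative-control OD ×100.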
For orientation: Tetrazolium assays rely on reduction of a dye to a coloured formazan, in cell work by metabolically active cells.

A short description of data set [2]: Electrochemical behavior of the compound assessed as reduction potential peak by measuring […] current in DMSO using Ag/AgCl reference electrode by cyclic voltammetry. The format is physicochemical.
Data set [3] in a line: Electrochemical behavior of the compound assessed as oxidation potential peak by measuring […] current in DMSO using Ag/AgCl reference electrode by cyclic voltammetry. Type of data set: physicochemical.

As usually defined, the IC50 is the midpoint of a concentration-inhibition curve.

For `COc1cccc2c1C(=O)c1c(O)c3c(c(O)c1C2=O)C[C@@](O)(C(=O)CO)C[C@@H]3O[C@H]1C[C@H](N)[C@H](O)[C@H](C)O1` [DOXORUBICIN], the IC50 in data set [1] was 8.73 µM.

Turning to `CC1=NOC(=O)/C1=C/c1c(O)ccc2ccccc12`, the outcome in data set [2] and in data set [3] was Active. Also, in data set [1], the IC50 worked out at 22.8 µM.

Consider `CC1=NOC(=O)/C1=C/c1c(-c2ccccc2)[nH]c2ccccc12`, for which the result in data set [2] and in data set [3] was Active. Moreover, in data set [1], the IC50 turned out to be 37.4 µM.

For the compound `CC1=NOC(=O)/C1=C/c1c[nH]c2ccccc12`, the outcome in data set [2] and in data set [3] was Active. In addition, the IC50 in data set [1] came to 107 µM.

Consider `COc1ccc(/C=C2/C(=O)ON=C2C)cc1OC`, for which the result in data set [2] and in data set [3] was Active. Moreover, in data set [1], the IC50 worked out at 59.2 µM.

For `CC1=NOC(=O)/C1=C/c1c(Cl)[nH]c2ccccc12`, the result in data set [2] and in data set [3] was Active. For the same compound, the IC50 in data set [1] was 8.99 µM.

For the compound `CC1=NOC(=O)/C1=C/c1cn(-c2ccccc2)cc1-c1ccccc1`, the result in data set [2] and in data set [3] was Active. The IC50 in data set [1] turned out to be 12.3 µM.

Consider `CC1=NOC(=O)C1Cc1cccs1` (stereo not given), for which the result in data set [2] and in data set [3] was Active. In data set [1], the IC50 is 14.2 µM.

With `CC1=NOC(=O)/C1=C/c1ccc[nH]1`, the result in data set [2] and in data set [3] was Active. In addition, the IC50 in data set [1] amounted to 183 µM.
